Laboratory results: ChEMBL document CHEMBL1154240, “Molecular-targeted antitumor agents. 19. Furospongolide from a marine Lendenfeldia sp. sponge inhibits hypoxia-inducible factor-1 activation in breast tumor cells” (J Nat Prod, 2008)
Calls of active or inactive are those of the source. The calls are words filed in the database; no cut-off is given here.

Assays:
MCF7 [1] = experiment: Cytotoxicity against human MCF7 cells under hypoxic condition after 48 hrs by natural red method; assay type: functional, cell-based; settings: MCF7, 48 h
Summary of the method: (§1)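 Cells plated at 30,000/well in DMEM/F12 with 10% FCS and antibiotics and left overnight, then given compound in serum-free DMEM/F12. After a 30 min pre-exposure, incubation ran 48 h under normoxia (5% CO2/95% air) or hypoxia (1% O2/5% CO2/94% N2). Viability was read by neutral red, expressed as % inhibition, from one experiment in triplicate.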

[2] = Selectivity ratio of IC50 for inhibition of hypoxia-induced HIF1 activation in human T47D cells to IC50 for cytotoxicity to human T47D cells; assay type: toxicity, cell-based; settings: read-out: Ratio IC50
[3] = biological target: T1, Hypoxia inducible factors; HIF-1-alpha, HIF-2-alpha (Homo sapiens, UniProt Q16665+Q99814); experiment: Inhibition of hypoxia-induced HIF1 activation in human PC3 cells after 16 hrs by pTK-HRE3-luciferase reporter gene assay; assay type: cell-based; settings: pc-3
Summary of the method: (§2)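 Cells transiently transfected with the pHRE-TK-Luc reporter (HIF-1) or the CMV-driven pGL3-Control plasmid, given compound, then exposed for 16 h to hypoxia (1% O2/5% CO2/94% N2, 37°C) or 10 μM 1,10-phenanthroline. Luciferase read-out: % inhibition = (1 − treated/induced light output) × 100. One experiment in triplicate.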

T47D [4] = experiment: Cytotoxicity against human T47D cells under hypoxic condition after 48 hrs by natural red method; assay type: functional, cell-based; summary of the method: as §1
[5] = biological target: T1, Hypoxia inducible factors; HIF-1-alpha, HIF-2-alpha; experiment: Inhibition of hypoxia-induced HIF1 activation in human T47D cells after 16 hrs by pTK-HRE3-luciferase reporter gene assay; assay type: cell-based; summary of the method: as §2
[6] = biological target: T1, Hypoxia inducible factors; HIF-1-alpha, HIF-2-alpha; experiment: Inhibition of 1,10-phenanthroline-induced HIF1 activation in human T47D cells after 16 hrs by pTK-HRE3-luciferase reporter gene assay; assay type: cell-based; summary of the method: as §2
[7] = biological target: T1, Hypoxia inducible factors; HIF-1-alpha, HIF-2-alpha; experiment: Inhibition of 1,10-phenanthroline-induced HIF1 activation in human PC3 cells after 16 hrs by pTK-HRE3-luciferase reporter gene assay; assay type: cell-based; settings: pc-3; summary of the method: as §2
T47D [8] = experiment: Cytotoxicity against human T47D cells under normoxic condition after 48 hrs by natural red method; assay type: functional, cell-based; summary of the method: as §1
PC-3 [9] = experiment: Cytotoxicity against human PC3 cells under hypoxic condition after 48 hrs by natural red method; assay type: functional, cell-based; settings: PC-3, 48 h; summary of the method: as §1
MDA-MB-231 [10] = experiment: Cytotoxicity against human MDA-MB-231 cells under hypoxic condition after 48 hrs by natural red method; assay type: functional, cell-based; settings: MDA-MB-231, 48 h; summary of the method: as §1
PC-3 [11] = experiment: Cytotoxicity against human PC3 cells under normoxic condition after 48 hrs by natural red method; assay type: functional, cell-based; settings: PC-3, 48 h; summary of the method: as §1
MDA-MB-231 [12] = experiment: Cytotoxicity against human MDA-MB-231 cells under normoxic condition after 48 hrs by natural red method; assay type: functional, cell-based; settings: MDA-MB-231, 48 h; summary of the method: as §1
MCF7 [13] = experiment: Cytotoxicity against human MCF7 cells under normoxic condition after 48 hrs by natural red method; assay type: functional, cell-based; settings: MCF7, 48 h; summary of the method: as §1
T47D [14] = experiment: Cytotoxicity against human T47D cells under hypoxic conditions at 30 uM after 48 hrs by natural red method; assay type: functional; summary of the method: as §1
[15] = biological target: Hypoxia-inducible factor 1-alpha (Homo sapiens) (UniProt Q16665); experiment: Inhibition of 1,10-phenanthroline-induced nuclear HIF1alpha in human T47D cells at 10 uM after 4 hrs by Western blot analysis; assay type: cell-based
[16] = biological target: T1, Hypoxia inducible factors; HIF-1-alpha, HIF-2-alpha; experiment: Inhibition of hypoxia-induced HIF1 activation in human T47D cells at 30 uM after 16 hrs by pTK-HRE3-luciferase reporter gene assay; assay type: cell-based; summary of the method: as §2
T47D [17] = experiment: Inhibition of 1,10-phenanthroline-induced VEGF secretion in human T47D cells at 30 uM after 16 hrs by ELISA; assay type: functional, cell-based
Summary of the method: (§3)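 T47D plated at 356,000 cells/well and left overnight at 37°C. Compound added in serum-free DMEM/F12 for 30 min under air, then 16 h under hypoxia (1% O2/5% CO2/94% N2) or with 10 μM 1,10-phenanthroline. Secreted VEGF in conditioned medium was measured by ELISA and normalized to total lysate protein (BCA).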

[18] = biological target: Hypoxia-inducible factor 1-alpha (Homo sapiens) (UniProt Q16665); experiment: Inhibition of hypoxia-induced nuclear HIF1alpha in human T47D cells at 10 uM after 4 hrs by Western blot analysis; assay type: cell-based
[19] = Selectivity for inhibition of hypoxia-induced HIF1 activation in human T47D cells over cytotoxicity to human T47D cells; assay type: toxicity, cell-based
T47D [20] = experiment: Inhibition of cellular respiration in human T47D cells assessed as oxygen consumption at 30 uM; assay type: functional, cell-based
Summary of the method: (§4)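 Intact T47D cells (5×10^6, equilibrated to 30°C) in 1 mL serum- and antibiotic-free DMEM/F12, with 17.5 mM glucose as substrate, in a Clark-type oxygen electrode. After 15 min baseline, compound in isopropyl alcohol injected at 3 min intervals. Oxygen consumption measured in triplicate; one-way ANOVA with Bonferroni post test.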

T47D [21] = experiment: Inhibition of electron transport protein complex 4 in human T47D cells assessed as decrease in oxygen consumption at 30 uM pretreated for 2 hrs before TMPD/ascorbate addition by mitochondrial respiration assay; assay type: cell-based
Summary of the method: (§5)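 T47D cells permeabilized with 30 μM digitonin in Clark-electrode chamber containing buffer of 20 mM HEPES pH 7.3, 120 mM KCl, 2 mM KH2PO4, 2 mM MgCl2, 1 mM EGTA, 0.3% fat-free BSA. Substrates: 5 mM pyruvate + 5 mM malate (complex I), 5 mM succinate (complex II), 5 mM ascorbate + 0.2 mM TMPD (complex IV); rotenone and antimycin A as inhibitors. Oxygen consumption monitored.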

T47D [22] = experiment: Inhibition of electron transport protein complex 3 in human T47D cells assessed as decrease in oxygen consumption at 30 uM pretreated for 2 hrs before succinate addition by mitochondrial respiration assay; assay type: cell-based; summary of the method: as §5
T47D [23] = experiment: Inhibition of cellular respiration in human T47D cells assessed as oxygen consumption at 10 uM; assay type: functional; summary of the method: as §4
T47D [24] = experiment: Inhibition of electron transport protein complex 2 in human T47D cells assessed as decrease in oxygen consumption at 30 uM pretreated for 2 hrs before succinate addition by mitochondrial respiration assay; assay type: cell-based; summary of the method: as §5
T47D [25] = experiment: Inhibition of electron transport protein complex 1 in human T47D cells assessed as decrease in oxygen consumption at 30 uM pretreated for 2 hrs before malate and pyruvate addition by mitochondrial respiration assay; assay type: cell-based; summary of the method: as §5
[26] = biological target: Aryl hydrocarbon receptor nuclear translocator (Homo sapiens) (UniProt P27540); experiment: Inhibition of hypoxia-induced nuclear HIF1beta in human T47D cells at 10 uM after 4 hrs by Western blot analysis; assay type: cell-based
T47D [27] = experiment: Inhibition of hypoxia-induced VEGF secretion in human T47D cells after 16 hrs by ELISA; assay type: functional, cell-based; summary of the method: as §3

Chain of Hypoxia-inducible factor 1-alpha (Homo sapiens) (Q16665 whole entry, looked up): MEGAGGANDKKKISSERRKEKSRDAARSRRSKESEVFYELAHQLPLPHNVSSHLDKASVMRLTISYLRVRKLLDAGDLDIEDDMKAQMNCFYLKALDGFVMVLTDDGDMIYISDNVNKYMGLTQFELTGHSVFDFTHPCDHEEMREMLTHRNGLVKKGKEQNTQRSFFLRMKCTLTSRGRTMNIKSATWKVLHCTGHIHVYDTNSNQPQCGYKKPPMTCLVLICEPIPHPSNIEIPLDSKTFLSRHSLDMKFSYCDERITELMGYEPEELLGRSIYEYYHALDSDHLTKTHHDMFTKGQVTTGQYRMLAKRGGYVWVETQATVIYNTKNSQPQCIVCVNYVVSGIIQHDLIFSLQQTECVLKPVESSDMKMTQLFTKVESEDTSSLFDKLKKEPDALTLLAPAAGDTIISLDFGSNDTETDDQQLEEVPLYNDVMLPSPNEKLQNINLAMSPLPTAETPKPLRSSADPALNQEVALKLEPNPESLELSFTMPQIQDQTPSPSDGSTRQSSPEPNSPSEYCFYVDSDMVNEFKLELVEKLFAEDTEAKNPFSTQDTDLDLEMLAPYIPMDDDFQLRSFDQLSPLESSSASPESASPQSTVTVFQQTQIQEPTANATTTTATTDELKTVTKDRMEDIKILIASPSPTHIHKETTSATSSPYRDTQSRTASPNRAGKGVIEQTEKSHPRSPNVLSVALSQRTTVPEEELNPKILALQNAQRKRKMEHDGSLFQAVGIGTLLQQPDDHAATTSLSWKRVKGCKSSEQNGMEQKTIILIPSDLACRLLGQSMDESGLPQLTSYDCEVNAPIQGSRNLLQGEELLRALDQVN
Chain of Aryl hydrocarbon receptor nuclear translocator (Homo sapiens) (P27540 whole entry): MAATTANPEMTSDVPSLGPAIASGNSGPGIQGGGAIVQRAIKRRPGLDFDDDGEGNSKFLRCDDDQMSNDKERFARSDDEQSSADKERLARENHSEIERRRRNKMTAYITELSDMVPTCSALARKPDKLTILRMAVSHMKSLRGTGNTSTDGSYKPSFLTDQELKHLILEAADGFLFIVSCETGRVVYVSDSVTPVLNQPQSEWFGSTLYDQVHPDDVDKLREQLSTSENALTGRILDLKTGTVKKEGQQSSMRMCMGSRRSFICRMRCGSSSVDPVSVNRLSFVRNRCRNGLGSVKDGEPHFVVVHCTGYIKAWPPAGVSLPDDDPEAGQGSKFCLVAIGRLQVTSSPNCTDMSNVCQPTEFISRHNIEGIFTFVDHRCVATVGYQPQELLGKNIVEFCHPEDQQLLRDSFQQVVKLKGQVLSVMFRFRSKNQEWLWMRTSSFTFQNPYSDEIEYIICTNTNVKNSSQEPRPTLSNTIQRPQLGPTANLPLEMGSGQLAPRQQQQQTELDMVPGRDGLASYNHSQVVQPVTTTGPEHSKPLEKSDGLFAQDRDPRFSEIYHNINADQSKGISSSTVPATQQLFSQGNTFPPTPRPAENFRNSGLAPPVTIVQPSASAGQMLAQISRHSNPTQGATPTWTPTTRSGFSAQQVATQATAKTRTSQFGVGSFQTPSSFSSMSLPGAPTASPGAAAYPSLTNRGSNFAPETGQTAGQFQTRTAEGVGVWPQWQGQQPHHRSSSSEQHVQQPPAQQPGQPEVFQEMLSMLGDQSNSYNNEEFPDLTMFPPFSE

SMILES	IC50 (MCF7 [1]) [µM]	IC50 [3] [µM]	IC50 (T47D [4]) [µM]	IC50 [5] [µM]	IC50 [6] [µM]	IC50 [7] [µM]	IC50 (T47D [8]) [µM]	IC50 (PC-3 [9]) [µM]	IC50 (MDA-MB-231 [10]) [µM]	IC50 (PC-3 [11]) [µM]	IC50 (MDA-MB-231 [12]) [µM]	IC50 (MCF7 [13]) [µM]	further results
CC(=O)C1=CC[C@H]2[C@]3(C)CC[C@H]4C(C)(C)CCC[C@]4(CO)[C@H]3C[C@H](O)[C@]2(C)[C@H]1C=O	0.7	0.5	1.6	0.4	0.2	0.8	1	0.9	–	–	–	–	selectivity ratio [2]: 3
COC(=O)[C@]12CCCC(C)(C)[C@@H]1CC[C@@]1(C)[C@@H]3CC=C(C(C)=O)[C@H](C=O)[C@@]3(C)C(=O)C[C@@H]12	6.8	7.7	10.8	2.7	1	9	5.5	10.2	2	6.4	1.9	6.1	–
CC(=O)C1=CC[C@H]2[C@]3(C)CC[C@H]4C(C)(C)CCC[C@]4(CO)[C@H]3CC(=O)[C@]2(C)[C@H]1C=O	0.6	0.9	1.8	0.5	0.2	1	1.2	1.1	0.3	0.8	0.3	0.6	–
C/C(=C\CCc1ccoc1)CC/C=C(\C)CCCC1=CC(=O)OC1 [FUROSPONGOLIDE]	> 30	> 30	> 30	2.9	10.9	> 30	14	> 30	> 30	> 30	> 30	29	inhibition at 30 µM (T47D [14]): 26%; inhibition [15]: inactive; inhibition [16]: 97%; inhibition (T47D [17]): inactive; inhibition [18]: Active; selectivity ratio [19]: > 10; inhibition (T47D [20]): Active; Activity (T47D [21]): inactive; Activity (T47D [22]): inactive; inhibition at 10 µM (T47D [23]): 38%; Activity (T47D [24]): inactive; Activity (T47D [25]): Active; inhibition [26]: Active; inhibition (T47D [27]): Dose-dependent effect
